Laboratory results as given in the RNAGym collection of RNA variant scans (doi:10.1126/science.aae0568).
This sample holds only a part of the variants without activity.

B1: tRNA (parent)
chain: GUUCCGUUGGCGUAAUGGUAACGCGUCUCCCUCCUAAGGAGAAGACUGCGGGUUCGAGUCCCGUACGGAACG

Variants of: B1
Assay: yeast fitness relative to wild type (ratio to wild type); higher = fitter; tRNA-Arg(CCU), competitive growth, 37 C, YPD
How it was run: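 Variants of the tRNA-Arg(CCU) gene, chemically synthesised with a 3% per-site mutation rate at 69 sites, were placed at the native genomic locus in Saccharomyces cerevisiae. The pooled strains were competed in YPD at 37°C for 24 hours in six parallel replicates. Gene amplicons from the start population and from each end population were read by 100-nucleotide paired-end sequencing. Darwinian fitness relative to wild type came from changes in genotype frequencies; genotypes needed ≥ 100 starting reads, and estimates < 0.5 were set to 0.5.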

Row | Variant | yeast fitness
1 | A21G C33G G38A A69C | ≤ 0.5
2 | A21U C22G U59C | ≤ 0.5
3 | C22G A42G C60A | ≤ 0.5
4 | A21U C29G C49G | 0.519
5 | A21U A42G C62A | ≤ 0.5
6 | C22A U32C C66U | 0.503
7 | A21U C22U G48C A65G C66U | ≤ 0.5
8 | A21G C27G C60G A70C | ≤ 0.5
9 | A21G U47G | 0.525
10 | C22G C27G C31G C49A G52A | ≤ 0.5
11 | A21G A45C C49U C55U | 0.531
12 | A21U C62U C66G | ≤ 0.5
13 | A21C C46G C49G G56A | 0.528
14 | A20U U47G G52C | ≤ 0.5
15 | A21U G48C C55A C66U | ≤ 0.5
16 | A21C A45G | 0.918
17 | A21G C61A G67A | 0.532
18 | A21C U28A G68A | ≤ 0.5
19 | A21G C62U | 0.924
20 | A21C A43U G50A G52U A69C | 0.554
21 | A21U C34G U35C | 0.785
22 | C22A C31G U35C | ≤ 0.5
23 | C22G A37G A45C G51U | ≤ 0.5
24 | A21C G41A G48C G51C G52C | ≤ 0.5

Row | Variant | yeast fitness
25 | A21C C22U G38C A40C C62A | 0.559
26 | A21U G67U | 0.742
27 | A21U G67C | 0.645
28 | C22G C27G C31G | 0.571
29 | A21G C49U | 0.994
30 | C22G C27G | 0.597
31 | A21U U28G G56A | ≤ 0.5
32 | A21G U32C U59G C61U C66U A70C | 0.572
33 | C22A C24G G56C | 0.786
34 | A21C G39A A65C | ≤ 0.5
35 | A21C A40U A45G A65C | 0.547
36 | A21C C34U A36U G38C C49U | ≤ 0.5
37 | A21C C24U U32A C62G | 0.539
38 | A21U C31A C61U | ≤ 0.5
39 | A21U G50C C61G A70U | ≤ 0.5
40 | A21U A37U A40U G50C | ≤ 0.5
41 | C22G C24A G38A | 0.544
42 | C22G A36C G68C | ≤ 0.5
43 | C22A C27G G41A C62A | 0.655
44 | A21C C34G G48C | ≤ 0.5
45 | A21G C31G C66A | 0.505
46 | C22A C24G U32C C34U | ≤ 0.5
47 | C22A A45C | 0.665
48 | A21C G67A | 0.8

Row | Variant | yeast fitness
49 | C22G C24G C55G | ≤ 0.5
50 | A21G C49U U59G | 0.619
51 | A21G C27U A69U | 0.772
52 | C22A G23C C34U A36G A40U G67A | ≤ 0.5
53 | A21G C55A | 0.641
54 | A21G C55G | 0.671
55 | C22A C61A | 0.611
56 | A21U A69C A70G | 0.594
57 | A21U U35C G51C | ≤ 0.5
58 | A20U U26A | 0.754
59 | A21G A36C | 0.557
60 | A21C C24A U32A | ≤ 0.5
61 | C22A G41C A65C | ≤ 0.5
62 | C22G A45C C61U A65G | ≤ 0.5
63 | A21U C24G U28A U59A | ≤ 0.5
64 | A21C C22G G38C A57C | 0.524
65 | C22A G25A A69C | 0.784
66 | A20U U35C A36G C55G | 0.578
67 | A21G U35C C66A | ≤ 0.5
68 | A21G U28G C62G | ≤ 0.5
69 | C22A C60A | 0.659
70 | A21C C22A U26C U35C | ≤ 0.5
71 | A21U C22A G50C | 0.575
72 | A21U U28A A40U C55A A70G | ≤ 0.5

Row | Variant | yeast fitness
73 | A21C C30A A42C G48C C49U U54C | 0.598
74 | C22A U26A A36U G56C C60G | ≤ 0.5
75 | C22G A45G C49U A70U | ≤ 0.5
76 | C22A C49U C55A | 0.656
77 | A21G C27U | 1.03
78 | A21G C27A | 0.757
79 | A21G C27G | 0.562
80 | A21G G44C A69U | 0.681
81 | A21U C49U U54A | ≤ 0.5
82 | A21U G52A C62G | ≤ 0.5
83 | A20U U32A A65C | ≤ 0.5
84 | A21U C31A G39C C66U | ≤ 0.5
85 | C22G C24U A43C A70U | ≤ 0.5
86 | A21U C49G | 0.618
87 | A21C G38A G58C | 0.503
88 | A21C C34U U64A | ≤ 0.5
89 | C22A A65U | 0.849
90 | C22G A36C U47A | 0.552
91 | A21C G25C | 0.896
92 | C22A C24G U53A | ≤ 0.5
93 | A21C U32C A40G G68A | ≤ 0.5
94 | C22A C29U C62G | ≤ 0.5
95 | A21C A65C G67U | ≤ 0.5
96 | A21C C34U | 0.536

Row | Variant | yeast fitness
97 | C22A A45C U54C | 0.522
98 | A21C U32C C60G | ≤ 0.5
99 | A21G C49G U59C | 0.583
100 | A21U A42U C66U | ≤ 0.5
101 | C22G C27G C31G C49U C61G A69U | 0.534
102 | C22A U28C G67A | 0.538
103 | C22G A45C G52C A57U | 0.549
104 | A20U U32C C55U | 0.55
105 | A21C A42G | 0.751
106 | A21U C61A G67A | ≤ 0.5
107 | A21U C34G A42U C61U | ≤ 0.5
108 | A21G A37C A57C G58A | ≤ 0.5
109 | C22A G63C A65C | ≤ 0.5
110 | A21U A37U | 0.672
111 | C22A C24U C30U C31G | 0.531
112 | A21U C29A | 0.751
113 | A21U U54C | 0.703
114 | A21C C62U C66A | ≤ 0.5
115 | C22A C24G A69U | ≤ 0.5
116 | C22A C30U C31G C61U A69C | ≤ 0.5
117 | A21C G25C U26G U59A G63C G68U | ≤ 0.5
118 | A21U A37U A40U G50C G56C | ≤ 0.5
119 | A21U C24U A37U G51U | ≤ 0.5
120 | A21U G25A G56C | ≤ 0.5

Row | Variant | yeast fitness
121 | A21C C60G C62G A70C | ≤ 0.5
122 | A21G C29U A36U A43U C62A | 0.559
123 | C22A C24U G58C C62G | ≤ 0.5
124 | A21C G25C U26G G50U G56A U59A A70C | 0.541
125 | C22A C24G A65U A69C | ≤ 0.5
126 | A21C C33G C34G U54A | ≤ 0.5
127 | A21G A42U G67A | 0.54
128 | A21C C27U C49U G58C C61A A65U A69U | ≤ 0.5
129 | A21G G23A C27U C66U | 0.533
130 | C22A U32C A37C A65G | ≤ 0.5
131 | A21G C22A G63C G67A | ≤ 0.5
132 | C22G C24A G38A G67A | 0.531
133 | C22A C31G C46A C49U U54C G68A | 0.581
134 | A21G A70G | 0.992
135 | A20U U47C | 0.935
136 | A21U C34A U54A C62A A70G | ≤ 0.5
137 | A21U C22U A42C A43U G44C A65C | 0.663
138 | A21U C33U G38A A45U C62U | ≤ 0.5
139 | A21G G23A C66G | ≤ 0.5
140 | A21U C30G C31U G48C | 0.753
141 | A20U U35C | 0.949
142 | A21U C34A G56C G63A U64C G67C | ≤ 0.5
143 | A21U G48C C55A C66G G67C | 0.526
144 | A21G C30A U32G G67A A69C | ≤ 0.5

Row | Variant | yeast fitness
145 | C22A A40G C60G A70G | ≤ 0.5
146 | A21G U28A C29U G58A | 0.528
147 | A21G C55U C66U | ≤ 0.5
148 | A21C C66A | 0.527
149 | C22A G41A C46U C66U | 0.716
150 | A21G A36G G38C G50A | ≤ 0.5
151 | A21C U64A | 0.799
152 | C22A C24G A36C | ≤ 0.5
153 | A21C A40C | 0.734
154 | A21U C22G C66U | 0.568
155 | A21C C30G A69C | 0.542
156 | A21G C31G A65C | 0.674
157 | A21U C31G A40U G50C C61A C66U | 0.513
158 | A21G C34G A40G | 0.572
159 | A21G C30G A36G C46G A57U | 0.551
160 | A21G C30U U53A A57U A65U | ≤ 0.5
161 | C22A G23A C33U A42U A69U | ≤ 0.5
162 | A21U C30A | 0.757
163 | A21C G63C | 0.779
164 | A20U U28C G44A C46U G48A C49U C60G C62A C66G | ≤ 0.5
165 | A21G C66U | 0.858
166 | A21C C29G G68C | 0.557
167 | A21C U47A C60U G67C | ≤ 0.5
